The text below walks through data of ChEMBL document CHEMBL4422636, “Investigation of the structural requirements for N-methyl-D-aspartate receptor positive and negative allosteric modulators based on 2-naphthoic acid” (Eur J Med Chem, 2019).

SMILES strings stand for the structures. Calls of active or inactive are those of the source. The rule behind the calls is not given here.

The target in series [1] is Glutamate receptor ionotropic, NMDA 2C (Rattus norvegicus) (UniProt Q00961). Put plainly: Allosteric modulation of rat GluN2C expressed in Xenopus laevis oocytes assessed as L-glutamate/glycine-induced current response at 100 uM at holding potential -60 mV by two-electrode voltage clamp method relative to L-glutamate/glycine. Type of series: cell-based. Summed up:
(§1)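 GluN1a with one GluN2 subunit; RNAs mixed 1:1–3 molar, 15–30 ng total injected into Xenopus oocytes, which were held in ND-96 at 17°C for 1–5 days. TEVC at −60 mV in 116 mM NaCl, 2 mM KCl, 0.3 mM BaCl2, 5 mM HEPES, pH 7.4. […] Reported as % of agonist-alone response, mean ± s.e.m., n≥4.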
For orientation: In two-electrode clamp one electrode senses voltage and the other passes current.

For series [2], the target named is Glutamate receptor ionotropic, NMDA 2D (Rattus norvegicus) (UniProt Q62645). As to the kind of experiment: Allosteric modulation of rat GluN2D expressed in Xenopus laevis oocytes assessed as L-glutamate/glycine-induced current response at 100 uM at holding potential -60 mV by two-electrode voltage clamp method relative to L-glutamate/glycine. The series is classed as cell-based. An outline of the steps: as §1

Series [3] addresses Glutamate receptor ionotropic, NMDA 2B (Rattus norvegicus) (UniProt Q00960). As to the kind of experiment: Allosteric modulation of rat GluN2B expressed in Xenopus laevis oocytes assessed as L-glutamate/glycine-induced current response at 100 uM at holding potential -60 mV by two-electrode voltage clamp method relative to L-glutamate/glycine. Type of series: cell-based. Summed up: as §1

The target of series [4] is Glutamate receptor ionotropic, NMDA 2A (Rattus norvegicus) (UniProt Q00959). As to the kind of experiment: Allosteric modulation of rat GluN2A expressed in Xenopus laevis oocytes assessed as L-glutamate/glycine-induced current response at 100 uM at holding potential -60 mV by two-electrode voltage clamp method relative to L-glutamate/glycine. The series is classed as cell-based. Summed up: as §1

The nature of series [5]: Solubility of the compound at 100 uM. The series is classed as physicochemical. Summed up:
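Compounds were inspected for visible precipitation at the concentrations used in the oocyte assays.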

The target in series [6] is Glutamate receptor ionotropic, NMDA 2A (Rattus norvegicus) (UniProt Q00959). As to the kind of experiment: Agonist activity at rat GluN2A expressed in Xenopus laevis oocytes assessed effect on current response at holding potential -60 mV by two-electrode voltage clamp method relative to L-glutamate/glycine. Type of series: cell-based. Summed up:
as §1

Series [7] addresses Glutamate receptor ionotropic, NMDA 2D (Rattus norvegicus) (UniProt Q62645). Put plainly: Agonist activity at rat GluN2D expressed in Xenopus laevis oocytes assessed as effect on current response at holding potential -60 mV by two-electrode voltage clamp method relative to L-glutamate/glycine. Type of series: cell-based. Summed up:
as §1

The target of series [8] is Glutamate receptor ionotropic, NMDA 2C (Rattus norvegicus) (UniProt Q00961). Put plainly: Agonist activity at rat GluN2C expressed in Xenopus laevis oocytes assessed effect on current response at holding potential -60 mV by two-electrode voltage clamp method relative to L-glutamate/glycine. Type of series: cell-based. Summed up:
as §1

Series [9] addresses Glutamate receptor ionotropic, NMDA 2B (Rattus norvegicus) (UniProt Q00960). As to the kind of experiment: Agonist activity at rat GluN2B expressed in Xenopus laevis oocytes assessed as effect on current response at holding potential -60 mV by two-electrode voltage clamp method relative to L-glutamate/glycine. Type of series: cell-based. An outline of the steps:
as §1

Glutamate receptor ionotropic, NMDA 2C (Rattus norvegicus), sequence (Q00961 20-1237 limits assumed): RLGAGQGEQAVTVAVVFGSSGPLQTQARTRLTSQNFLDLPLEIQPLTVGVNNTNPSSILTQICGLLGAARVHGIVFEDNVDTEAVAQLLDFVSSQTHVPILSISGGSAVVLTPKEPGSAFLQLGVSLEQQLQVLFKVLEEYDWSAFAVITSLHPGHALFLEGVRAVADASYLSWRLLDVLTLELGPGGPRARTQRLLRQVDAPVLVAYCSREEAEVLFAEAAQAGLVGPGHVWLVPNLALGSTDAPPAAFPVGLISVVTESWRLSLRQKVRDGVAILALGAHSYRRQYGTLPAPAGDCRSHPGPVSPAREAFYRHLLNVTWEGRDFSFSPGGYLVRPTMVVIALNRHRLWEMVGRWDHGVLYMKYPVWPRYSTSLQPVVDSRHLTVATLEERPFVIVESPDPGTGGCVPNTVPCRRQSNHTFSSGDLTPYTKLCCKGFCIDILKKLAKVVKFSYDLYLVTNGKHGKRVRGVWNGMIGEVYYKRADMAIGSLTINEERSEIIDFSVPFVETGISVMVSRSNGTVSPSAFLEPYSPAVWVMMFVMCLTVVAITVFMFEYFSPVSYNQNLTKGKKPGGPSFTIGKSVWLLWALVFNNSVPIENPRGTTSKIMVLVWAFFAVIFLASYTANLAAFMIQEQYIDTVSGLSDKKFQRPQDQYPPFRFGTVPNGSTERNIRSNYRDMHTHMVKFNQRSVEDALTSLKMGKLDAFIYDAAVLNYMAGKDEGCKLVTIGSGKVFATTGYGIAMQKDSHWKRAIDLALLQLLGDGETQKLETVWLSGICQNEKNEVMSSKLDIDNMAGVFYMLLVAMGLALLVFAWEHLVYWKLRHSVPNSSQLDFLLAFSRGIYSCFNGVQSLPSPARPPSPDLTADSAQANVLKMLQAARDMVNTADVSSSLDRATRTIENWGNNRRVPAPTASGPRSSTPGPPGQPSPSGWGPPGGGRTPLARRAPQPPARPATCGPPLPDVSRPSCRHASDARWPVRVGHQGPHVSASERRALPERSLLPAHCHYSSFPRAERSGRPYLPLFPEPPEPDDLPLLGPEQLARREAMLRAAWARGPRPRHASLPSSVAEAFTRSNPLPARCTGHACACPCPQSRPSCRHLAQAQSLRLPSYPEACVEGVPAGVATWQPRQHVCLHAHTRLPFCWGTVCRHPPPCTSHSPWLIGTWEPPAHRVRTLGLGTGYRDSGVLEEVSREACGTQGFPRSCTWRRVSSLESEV
Glutamate receptor ionotropic, NMDA 2B (Rattus norvegicus), sequence (Q00960 27-1482 limits assumed): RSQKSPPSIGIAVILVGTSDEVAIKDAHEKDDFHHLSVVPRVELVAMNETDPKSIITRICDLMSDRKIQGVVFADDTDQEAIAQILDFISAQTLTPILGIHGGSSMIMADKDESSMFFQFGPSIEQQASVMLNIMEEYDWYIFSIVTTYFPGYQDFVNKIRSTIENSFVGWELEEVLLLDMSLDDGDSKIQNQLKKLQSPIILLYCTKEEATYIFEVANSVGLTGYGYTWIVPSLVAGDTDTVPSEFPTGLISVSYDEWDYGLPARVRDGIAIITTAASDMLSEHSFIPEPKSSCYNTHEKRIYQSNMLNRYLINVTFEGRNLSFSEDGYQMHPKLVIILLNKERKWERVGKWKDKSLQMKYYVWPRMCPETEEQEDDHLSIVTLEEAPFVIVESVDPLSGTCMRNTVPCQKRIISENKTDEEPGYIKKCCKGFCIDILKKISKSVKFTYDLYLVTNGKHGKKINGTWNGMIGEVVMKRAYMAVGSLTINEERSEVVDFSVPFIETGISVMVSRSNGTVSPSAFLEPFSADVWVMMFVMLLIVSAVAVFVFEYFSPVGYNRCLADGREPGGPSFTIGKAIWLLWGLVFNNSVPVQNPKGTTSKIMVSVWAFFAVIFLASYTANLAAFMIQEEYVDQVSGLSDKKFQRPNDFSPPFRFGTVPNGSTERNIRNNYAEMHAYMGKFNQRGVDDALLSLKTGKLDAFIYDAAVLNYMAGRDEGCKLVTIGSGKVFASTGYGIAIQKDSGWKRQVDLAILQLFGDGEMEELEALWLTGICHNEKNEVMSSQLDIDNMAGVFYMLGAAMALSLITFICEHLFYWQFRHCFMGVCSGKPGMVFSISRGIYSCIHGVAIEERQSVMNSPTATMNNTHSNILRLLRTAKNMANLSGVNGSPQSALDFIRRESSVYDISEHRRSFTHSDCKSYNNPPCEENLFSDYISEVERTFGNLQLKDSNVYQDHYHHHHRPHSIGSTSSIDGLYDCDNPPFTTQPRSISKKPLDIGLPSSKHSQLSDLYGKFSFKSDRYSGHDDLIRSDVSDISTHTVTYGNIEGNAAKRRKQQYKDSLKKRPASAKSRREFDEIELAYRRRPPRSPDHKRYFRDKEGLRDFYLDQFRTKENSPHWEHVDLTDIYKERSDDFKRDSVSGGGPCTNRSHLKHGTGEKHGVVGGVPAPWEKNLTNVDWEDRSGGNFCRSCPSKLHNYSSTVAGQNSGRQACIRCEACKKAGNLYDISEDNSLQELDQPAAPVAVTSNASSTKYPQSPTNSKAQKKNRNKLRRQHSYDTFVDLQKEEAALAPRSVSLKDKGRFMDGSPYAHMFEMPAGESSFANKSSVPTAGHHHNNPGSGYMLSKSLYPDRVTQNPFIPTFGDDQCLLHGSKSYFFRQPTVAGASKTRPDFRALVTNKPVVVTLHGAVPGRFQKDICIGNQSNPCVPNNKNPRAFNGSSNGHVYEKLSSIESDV
Glutamate receptor ionotropic, NMDA 2A (Rattus norvegicus), sequence (Q00959 23-1464 limits assumed): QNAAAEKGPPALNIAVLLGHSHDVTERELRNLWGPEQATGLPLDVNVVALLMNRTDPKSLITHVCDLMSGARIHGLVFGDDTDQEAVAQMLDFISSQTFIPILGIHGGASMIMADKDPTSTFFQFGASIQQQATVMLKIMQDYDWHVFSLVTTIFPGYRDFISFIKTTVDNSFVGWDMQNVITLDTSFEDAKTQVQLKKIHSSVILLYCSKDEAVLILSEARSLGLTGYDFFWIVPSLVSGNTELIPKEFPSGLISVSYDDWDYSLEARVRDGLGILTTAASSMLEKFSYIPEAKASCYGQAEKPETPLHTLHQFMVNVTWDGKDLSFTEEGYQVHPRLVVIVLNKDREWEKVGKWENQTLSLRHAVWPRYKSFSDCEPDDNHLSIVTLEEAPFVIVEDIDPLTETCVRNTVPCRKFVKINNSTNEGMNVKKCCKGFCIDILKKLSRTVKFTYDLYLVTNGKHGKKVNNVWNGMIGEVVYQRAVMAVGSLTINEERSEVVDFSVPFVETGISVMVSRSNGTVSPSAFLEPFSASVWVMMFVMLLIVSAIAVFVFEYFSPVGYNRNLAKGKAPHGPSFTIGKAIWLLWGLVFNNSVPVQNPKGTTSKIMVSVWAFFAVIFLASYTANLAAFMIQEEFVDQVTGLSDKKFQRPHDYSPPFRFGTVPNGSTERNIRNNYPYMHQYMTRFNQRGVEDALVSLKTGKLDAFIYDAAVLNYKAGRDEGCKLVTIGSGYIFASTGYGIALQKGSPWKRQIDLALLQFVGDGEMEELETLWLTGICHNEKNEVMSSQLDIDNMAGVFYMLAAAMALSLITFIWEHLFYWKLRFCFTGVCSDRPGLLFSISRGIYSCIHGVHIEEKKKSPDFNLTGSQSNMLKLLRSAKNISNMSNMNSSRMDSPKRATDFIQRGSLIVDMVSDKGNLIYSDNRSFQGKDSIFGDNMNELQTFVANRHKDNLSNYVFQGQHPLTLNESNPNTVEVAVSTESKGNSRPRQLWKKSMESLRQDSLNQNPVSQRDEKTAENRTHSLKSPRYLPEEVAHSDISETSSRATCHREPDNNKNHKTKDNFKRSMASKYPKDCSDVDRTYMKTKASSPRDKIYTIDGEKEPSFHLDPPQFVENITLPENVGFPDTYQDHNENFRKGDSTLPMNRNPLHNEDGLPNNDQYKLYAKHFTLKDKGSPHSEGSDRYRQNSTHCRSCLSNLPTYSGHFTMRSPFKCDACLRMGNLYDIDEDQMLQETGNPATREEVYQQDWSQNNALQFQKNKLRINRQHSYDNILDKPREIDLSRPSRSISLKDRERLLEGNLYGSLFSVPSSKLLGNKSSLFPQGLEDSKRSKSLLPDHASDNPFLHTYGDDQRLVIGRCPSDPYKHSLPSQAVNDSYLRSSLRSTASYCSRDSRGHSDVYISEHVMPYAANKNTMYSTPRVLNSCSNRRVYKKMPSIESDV

As to `O=C(O)c1cc2ccc(/C=C/c3ccccc3)cc2cc1C(=O)O`, the Activity in series [1] came to 37.1%; in [2], 38.6%; in series [3] it was 66.7%; in series [4], 55%. The solubility entry in [5] is “Soluble”.

Take `CCCCCc1ccc2cc(CC(=O)O)ccc2c1`: the Activity in series [1] worked out at 60%; in series [2], 37%; in [3], 67%; in series [4], 67%. The outcome in series [6], in [7], in series [8] and in series [9] was inactive. The solubility result in [5] is given as “Soluble”.

As for `O=C(O)c1cc2cc(/C=C/c3ccccc3C(=O)O)ccc2cc1O`, the Activity in [1] came out at 83.7%; in [2], 103%; in series [3] it was 84.5%; in series [4], 92.1%. In addition, in [5], the solubility result was “Soluble”.

As for `CC(C)CCCc1ccc2cc(O)c(C(=O)O)cc2c1`, the Activity in [1] worked out at 113%; in series [2], 180%; in series [3] it was 113%; in series [4] it was 78%. Besides, the outcome in [6], in [7], in [8] and in [9] was inactive. For the same compound, the solubility result in series [5] is given as “Soluble”.

On to `CC(C)COCc1ccc2cc(C(=O)O)ccc2c1`, for which the Activity came out at 83% in series [1], 72% in [2], 49% in series [3] and 83% in [4]. For the same compound, the solubility result in series [5] was “Soluble”.

Regarding `COc1cccc(/C=C/c2ccc3cc(O)c(C(=O)O)cc3c2)c1`, the Activity is 30.8% in [1], 29.9% in [2], 24.9% in series [3] and 52.4% in series [4]. Further, the solubility entry in series [5] was “Soluble”.

Consider `COc1ccccc1/C=C/c1ccc2cc(O)c(C(=O)O)cc2c1`, for which the Activity in series [1] worked out at 61.7%; in series [2] it was 71%; in series [3], 74%; in series [4] it was 105%. Moreover, the solubility entry in series [5] is listed as “Soluble”.

Take `O=C(O)c1ccc(CCc2ccc3cc(O)c(C(=O)O)cc3c2)cc1`: the Activity in series [1] amounted to 115%; in series [2] it was 92.6%; in series [3], 95.8%; in series [4] it was 102%. In addition, the solubility entry in series [5] is given as “Soluble”.

`CCC/C=C/c1ccc2cc(C(=O)O)ccc2c1`: the Activity in series [1] turned out to be 82%; in series [2] it was 68%; in [3], 58%; in [4], 51%. Moreover, the outcome in series [6], in [7], in [8] and in [9] was inactive. Moreover, the solubility result in series [5] is “Soluble”.

As for `O=C(O)c1ccc2cc(C3CC3)ccc2c1`, the Activity in series [1] came to 97%; in series [2], 94%; in [3], 97%; in series [4], 97%. Further, the outcome in series [6], in series [7], in series [8] and in series [9] was inactive. In [5], the solubility entry was “Soluble”.

Regarding `O=C(O)c1cccc(/C=C/c2ccc3cc(O)c(C(=O)O)cc3c2)c1`, the Activity was 76.8% in [1], 61.4% in series [2], 70% in series [3] and 90.3% in series [4]. Also, in series [5], the solubility entry was “Soluble”.

For the compound `CC(C)CCC(=O)c1ccc2cc(C(=O)O)ccc2c1`, the Activity was 99% in [1], 79% in series [2], 82% in series [3] and 128% in series [4]. The solubility result in [5] was “Soluble”.

As to `CC(C)CNC(=O)c1ccc2cc(C(=O)O)ccc2c1`, the Activity in series [1] is 46%; in series [2] it was 99%; in series [3] it was 65%; in series [4], 65%. Besides, the solubility entry in [5] is on record as “Soluble”.

As for `COc1ccc(/C=C/c2ccc3cc(O)c(C(=O)O)cc3c2)cc1`, the Activity in [1] is 39.6%; in series [2], 39%; in series [3], 36%; in [4], 42.7%. The solubility entry in [5] is on record as “Soluble”.

As to `CC(C)CCCc1ccc2ccc(C(=O)O)cc2c1`, the Activity in series [1] worked out at 115%; in series [2], 80%; in [3] it was 120%; in [4], 123%. Besides, the outcome in series [6], in series [7], in [8] and in series [9] was inactive. In series [5], the solubility result is listed as “Soluble”.

`O=C(O)c1cc2cc(CCc3ccccc3)ccc2cc1O`: the Activity was found to be 46.8% in series [1], 32.1% in series [2], 54.3% in series [3] and 71.4% in series [4]. Also, the solubility result in series [5] was “Soluble”.

In the case of `CCCCCc1ccc2cc(CO)ccc2c1`, the Activity in series [1] was 76%; in series [2], 85%; in series [3], 84%; in series [4], 89%. Further, the outcome in [6], in series [7], in series [8] and in [9] was inactive. In addition, in series [5], the solubility result is on record as “Soluble”.

Turning to `CC(C)CCCc1ccc2cc(C(=O)O)c(C(=O)O)cc2c1`, the Activity came out at 47% in series [1], 24% in series [2], 88% in [3] and 92% in series [4]. Further, the result in series [6], in series [7], in series [8] and in series [9] was inactive. In series [5], the solubility result is “Soluble”.

On to `O=C(O)c1cc2cc(/C=C/c3ccccc3)ccc2oc1=O`, for which the Activity in series [1] turned out to be 114%; in series [2], 119%; in series [3], 92%; in series [4] it was 95.1%. The solubility result in series [5] was “Soluble”.

As for `CC(C)C/C=C/c1ccc2cc(C(=O)O)ccc2c1`, the Activity was 264% in [1], 220% in series [2], 152% in [3] and 135% in series [4]. The result in series [6], in [7], in series [8] and in series [9] was inactive. For the same compound, the solubility result in series [5] was “Soluble”.

On to `O=C(O)c1cc2cc(CCc3ccccc3C(=O)O)ccc2cc1O`, for which the Activity in [1] turned out to be 94.1%; in series [2], 80.7%; in series [3], 85.2%; in series [4] it was 91.8%. Also, the solubility result in series [5] is reported as “Soluble”.

`CC(CCCc1ccc2cc(C(=O)O)ccc2c1)CC(=O)O` (racemic): the Activity in [1] was found to be 96%; in series [2], 71%; in series [3] it was 64%; in series [4] it was 60%. In addition, the result in series [6], in series [7], in [8] and in series [9] was inactive. Further, in [5], the solubility entry is “Soluble”.

`CC(C)COC(=O)c1ccc2cc(C(=O)O)ccc2c1`: the Activity in [1] is 144%; in series [2] it was 169%; in series [3] it was 179%; in [4] it was 159%. Besides, the solubility entry in series [5] is on record as “Soluble”.

On to `CC(C)CSCc1ccc2cc(C(=O)O)ccc2c1`, for which the Activity was determined as 105% in [1], 100% in series [2], 77% in series [3] and 113% in [4]. Also, the solubility result in series [5] was “Soluble”.

As for `CC(C)C(=O)OCc1ccc2cc(C(=O)O)ccc2c1`, the Activity worked out at 56% in series [1], 42% in [2], 45% in series [3] and 73% in [4]. For the same compound, in series [5], the solubility result is given as “Soluble”.

In the case of `O=C(O)c1ccc(/C=C/c2ccc3cc(O)c(C(=O)O)cc3c2)cc1`, the Activity in series [1] stood at 85.2%; in series [2], 67%; in series [3], 89%; in [4], 89.7%. In addition, the solubility entry in series [5] was “Soluble”.
